The record followed here is ChEMBL document CHEMBL1212854, “The structure-activity relationships of A-ring-substituted aromathecin topoisomerase I inhibitors strongly support a camptothecin-like binding mode” (2010).

One may read the GI50 as the concentration that inhibits growth by half.

In assay [1] the target is T1, DNA topoisomerase 1 (Homo sapiens) (UniProt P11387).
T1 sequence (whole entry): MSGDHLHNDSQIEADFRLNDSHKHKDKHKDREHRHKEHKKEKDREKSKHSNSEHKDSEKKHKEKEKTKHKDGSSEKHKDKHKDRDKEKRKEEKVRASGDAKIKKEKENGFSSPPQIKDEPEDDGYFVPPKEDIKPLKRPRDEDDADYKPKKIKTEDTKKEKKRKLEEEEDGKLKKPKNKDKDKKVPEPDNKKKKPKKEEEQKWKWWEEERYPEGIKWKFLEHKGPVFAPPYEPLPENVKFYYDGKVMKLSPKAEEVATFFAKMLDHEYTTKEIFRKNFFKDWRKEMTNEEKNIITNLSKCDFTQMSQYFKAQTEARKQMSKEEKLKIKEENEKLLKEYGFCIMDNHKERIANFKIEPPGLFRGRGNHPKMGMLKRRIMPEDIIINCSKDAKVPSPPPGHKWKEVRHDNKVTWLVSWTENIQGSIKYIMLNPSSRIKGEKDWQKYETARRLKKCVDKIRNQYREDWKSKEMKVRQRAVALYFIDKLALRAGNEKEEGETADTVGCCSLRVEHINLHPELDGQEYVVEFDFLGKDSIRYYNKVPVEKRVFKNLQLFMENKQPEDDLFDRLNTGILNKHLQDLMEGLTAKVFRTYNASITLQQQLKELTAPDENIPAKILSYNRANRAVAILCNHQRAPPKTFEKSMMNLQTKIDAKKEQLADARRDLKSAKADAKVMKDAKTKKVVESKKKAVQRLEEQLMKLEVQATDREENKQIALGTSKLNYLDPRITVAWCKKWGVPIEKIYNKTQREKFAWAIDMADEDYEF
As to the kind of experiment: Inhibition of human recombinant Top1-mediated DNA cleavage at 0.1 to 100 uM after 20 mins relative to camptothecin. On the set-up: scale not given: the % may be the effect or the level left. In short, it runs like this:
(§1)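 Human recombinant Top1 purified from baculovirus. Substrate is a 117-bp oligonucleotide, about 2 nM, 3′-end labelled with 32P-dGTP by Klenow fill-in. Stopped with 0.5% SDS, run on 20% denaturing PAGE and phosphorimaged. Cleavage graded 0 to +++ against 1 μM camptothecin.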

Assay [2] has as its system NCI-60 human cancer cell line panel (Homo sapiens). As to the kind of experiment: Cytotoxicity against NCI-60 human cancer cell line panel (mean) at 10 uM. Particulars: pooled result: one value given for 8 cell lines, strains, targets or settings, read-out: GI.
The test system of another assay is MCF7. As to the kind of experiment: Cytotoxicity against human MCF7 cells. It is filed as functional. Put shortly: (§2)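 NCI 60-cell-line screen (eight solid-tumour subpanels plus leukemia). A one-dose pass at 10−5 M came first. Selected compounds were then run at five concentrations from 10−8 to 10−4 M. GI50 is the concentration giving 50% growth inhibition.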

The test system of another assay is HCT-116. In words: Cytotoxicity against human HCT116 cells. It is filed as functional. In short, it runs like this:
as §2

Another assay deals with OVCAR-3. In words: Cytotoxicity against human OVCAR-3 cells. Format: functional. In short, it runs like this: as §2
For a further assay, the system named is SF-539. As to the kind of experiment: Cytotoxicity against human SF539 cells. It is filed as functional. In short, it runs like this:
as §2

The next assay deals with HOP-62. In words: Cytotoxicity against human HOP62 cells. Format: functional. In short, it runs like this:
as §2

A further assay concerns SN12C. In words: Cytotoxicity against human SN12C cells. Format: functional. In short, it runs like this:
as §2

A further assay deals with UACC-62. In words: Cytotoxicity against human UACC62 cells. Format: functional. In short, it runs like this:
as §2

Another assay concerns DU-145. In words: Cytotoxicity against human DU145 cells. Format: functional. In short, it runs like this:
as §2

In assay [3] the target is T1, DNA topoisomerase 1 (Homo sapiens). In words: Inhibition of human recombinant Top1-mediated DNA cleavage at 1 uM after 20 mins relative to camptothecin. Put shortly: as §1

The source made the active and inactive calls. The calls are words filed in the database; no cut-off is given here.

`Cc1cc2c(CN3CC[C@H](O)C3)c3c(nc2cc1F)-c1cc2ccccc2c(=O)n1C3`: the Activity in assay [1] worked out at 50%. For the same molecule, in [2], the inhibition of growth at 10 µM is greater than 25%.
On to `O=c1c2ccccc2cc2n1Cc1c-2nc2cc(Cl)ccc2c1CNCCCn1ccnc1`, for which the GI50 turned out to be 1660 nM in the assay on MCF7; 1820 nM in the assay with HCT-116; 2040 nM in the assay with OVCAR-3; 1860 nM with SF-539; 2000 nM in the assay on HOP-62; 2090 nM with SN12C. This molecule also had a GI50 in the assay on UACC-62 of 1910 nM. The Activity in [1] worked out at 20%. In addition, the inhibition of growth at 10 µM in assay [2] is greater than 15%.
As for `COc1cc2c3c(n(CCCNCCO)c(=O)c2cc1OC)-c1cc2c(cc1C3=O)OCO2` [LMP-744], the GI50 with MCF7 is less than 10 nM; in the assay on HCT-116, 100 nM; in the assay on DU-145 it was less than 10 nM; in the assay on OVCAR-3 it was 500 nM; in the assay with SF-539, 40 nM; with HOP-62, 20 nM. Moreover, the results for the GI50 with SN12C and with UACC-62 were less than 10 nM and 30 nM, respectively. In assay [3], the result was Active.
As for `CC[C@@]1(O)C(=O)OCc2c1cc1n(c2=O)Cc2cc3ccccc3nc2-1` [CAMPTOTHECIN], the GI50 with MCF7 was 10 nM; in the assay on HCT-116 it was 30 nM; in the assay with DU-145, 10 nM; in the assay with SF-539, 10 nM; with HOP-62, 10 nM; in the assay on SN12C it was 20 nM. This molecule came in with a GI50 in the assay on UACC-62 of 10 nM. In addition, in [3], the outcome was Active.
Turning to `O=c1c2ccccc2cc2n1Cc1c-2nc2cc3c(cc2c1CNCCCN1CCOCC1)OCCO3`, the Activity in [1] stood at 50%. In addition, the inhibition of growth at 10 µM in assay [2] is 10.8%.
With `O=c1c2ccccc2cc2n1Cc1c-2nc2cc(Cl)ccc2c1Cn1ccnc1`, the Activity in assay [1] is 0%. For the same molecule, the inhibition of growth at 10 µM in assay [2] was less than 15%.
The like results for `O=c1c2ccccc2cc2n1Cc1c-2nc2cc3c(cc2c1CNCCCn1ccnc1)OCCO3` were, in that order, 50% and 14.3%.
Take `CN1CCN(Cc2c3c(nc4cc5c(cc24)OCCO5)-c2cc4ccccc4c(=O)n2C3)CC1`: in [1], the Activity came out at 50%. Further, the inhibition of growth at 10 µM in assay [2] worked out at 23%.
The corresponding values for `CN(C)CCCc1c2c(nc3cc4c(cc13)OCCO4)-c1cc3ccccc3c(=O)n1C2` are 75% and 19%.
The corresponding values for `O=c1c2ccccc2cc2n1Cc1c-2nc2cc(Cl)ccc2c1CN1CC[C@H](O)C1` are 20% and less than 15%.
The like results for `O=c1c2ccccc2cc2n1Cc1c-2nc2cc3c(cc2c1CCl)OCCO3` were, in that order, 20% and 10.3%.
`Cc1cc2c(CNCCO)c3c(nc2cc1F)-c1cc2ccccc2c(=O)n1C3`: the GI50 with MCF7 worked out at 1620 nM; with HCT-116, 18400 nM; in the assay with DU-145 it was 12200 nM; in the assay on OVCAR-3, 16800 nM; in the assay on SF-539, 9230 nM; in the assay with HOP-62, 11200 nM. Also, the GI50 in the assay with SN12C turned out to be 20200 nM; in the assay on UACC-62, 14200 nM. For the same molecule, in [1], the Activity was 50%. Moreover, in assay [2], the inhibition of growth at 10 µM was greater than 25%.
On to `COc1cc2nc3c(c(CN4CC[C@H](O)C4)c2cc1OC)Cn1c-3cc2ccccc2c1=O`, for which, in assay [1], the outcome was inactive. Further, in assay [2], the inhibition of growth at 10 µM stood at 14.2%.
Regarding `O=c1c2ccccc2cc2n1Cc1c-2nc2ccc(Cl)cc2c1Cn1ccnc1`, the GI50 worked out at 190 nM with MCF7; 400 nM in the assay on HCT-116; 480 nM in the assay on DU-145; 690 nM in the assay with OVCAR-3; 390 nM with SF-539; 460 nM with HOP-62. In addition, the results for the GI50 with SN12C and in the assay on UACC-62 were 1540 nM and 310 nM, respectively. For the same molecule, the Activity in [1] amounted to 20%.
As for `Cc1cc2c(CNCCCn3ccnc3)c3c(nc2cc1F)-c1cc2ccccc2c(=O)n1C3`, the GI50 with MCF7 came to 2210 nM; with HCT-116, 3050 nM; in the assay on DU-145, 6240 nM; in the assay on OVCAR-3, 4680 nM; in the assay on SF-539, 1100 nM; in the assay with HOP-62, 36700 nM. The GI50 in the assay with SN12C was 1800 nM; in the assay with UACC-62, greater than 100000 nM. Moreover, in [1], the result was inactive.
As for `O=c1c2ccccc2cc2n1Cc1c-2nc2cc3c(cc2c1CNCCO)OCO3`, the concentration for 50% growth inhibition (GI50) in the assay with MCF7 came out at 280 nM; in the assay on HCT-116 it was 950 nM; in the assay on DU-145 it was 1820 nM; with OVCAR-3, 1550 nM; in the assay on SF-539, 1350 nM; in the assay with HOP-62, 660 nM. For the same molecule, the GI50 with SN12C turned out to be 1910 nM; in the assay on UACC-62 it was 470 nM. In assay [1], the Activity stood at 50%.
On to `O=c1c2ccccc2cc2n1Cc1c-2nc2cc3c(cc2c1Cn1ccnc1)OCCO3`, for which the GI50 was 300 nM in the assay on MCF7; greater than 100000 nM in the assay with HCT-116; greater than 100000 nM in the assay on DU-145; 18600 nM in the assay with OVCAR-3; 4370 nM in the assay on SF-539; 19500 nM in the assay on HOP-62. Moreover, the values for the GI50 with SN12C and in the assay with UACC-62 were 81300 nM and 21400 nM, respectively. Besides, the Activity in assay [1] amounted to 75%.
As for `O=c1c2ccccc2cc2n1Cc1c-2nc2cc3c(cc2c1CNCCO)OCCO3`, the GI50 in the assay with MCF7 stood at 440 nM; in the assay with HCT-116 it was 2630 nM; with DU-145, 2040 nM; in the assay on OVCAR-3, 1950 nM; with SF-539, 4260 nM; in the assay on HOP-62, 5690 nM. Moreover, the concentration for 50% growth inhibition (GI50) in the assay on SN12C was 5750 nM; in the assay with UACC-62, 1160 nM. Further, the Activity in assay [1] was found to be 50%.
As for `O=c1c2ccccc2cc2n1Cc1c-2nc2cc3c(cc2c1CN1CCOCC1)OCCO3`, the GI50 stood at 300 nM in the assay with MCF7; 1330 nM with HCT-116; 930 nM in the assay with DU-145; 1700 nM in the assay with OVCAR-3; 810 nM in the assay on SF-539; 3800 nM in the assay on HOP-62. The concentration for 50% growth inhibition (GI50) worked out at 2570 nM in the assay on SN12C and 990 nM with UACC-62. For the same molecule, in assay [1], the Activity was determined as 75%.
With `O=c1c2ccccc2cc2n1Cc1c-2nc2cc3c(cc2c1CCCN1CCOCC1)OCCO3`, the GI50 came to 60 nM in the assay on MCF7; 1420 nM in the assay with HCT-116; 760 nM in the assay on DU-145; 1840 nM in the assay on OVCAR-3; 1150 nM with SF-539; 540 nM in the assay with HOP-62. The GI50 in the assay with SN12C is 1130 nM; in the assay on UACC-62 it was 1150 nM. For the same molecule, the Activity in [1] is 50%.
Regarding `CN1CCN(Cc2c3c(nc4ccc(Cl)cc24)-c2cc4ccccc4c(=O)n2C3)CC1`, the GI50 with MCF7 is 3310 nM; in the assay on HCT-116, 150 nM; in the assay on DU-145, 2750 nM; in the assay with OVCAR-3 it was 1510 nM; with SF-539, 1580 nM; with HOP-62, 2290 nM. The GI50 with SN12C came to 1780 nM; with UACC-62 it was 1410 nM. For the same molecule, in assay [1], the Activity stood at 20%.
Take `O=c1c2ccccc2cc2n1Cc1c-2nc2ccc(Cl)cc2c1CNCCCn1ccnc1`: the Activity in assay [1] was 50%. The inhibition of growth at 10 µM in [2] was found to be 30%.
